The values that follow come from ChEMBL document CHEMBL4715919 (Bioorg Med Chem, 2021).

Data set [1] addresses T1, Sodium/glucose cotransporter 2 (Homo sapiens, UniProt P31639).
T1 sequence (P31639 whole entry): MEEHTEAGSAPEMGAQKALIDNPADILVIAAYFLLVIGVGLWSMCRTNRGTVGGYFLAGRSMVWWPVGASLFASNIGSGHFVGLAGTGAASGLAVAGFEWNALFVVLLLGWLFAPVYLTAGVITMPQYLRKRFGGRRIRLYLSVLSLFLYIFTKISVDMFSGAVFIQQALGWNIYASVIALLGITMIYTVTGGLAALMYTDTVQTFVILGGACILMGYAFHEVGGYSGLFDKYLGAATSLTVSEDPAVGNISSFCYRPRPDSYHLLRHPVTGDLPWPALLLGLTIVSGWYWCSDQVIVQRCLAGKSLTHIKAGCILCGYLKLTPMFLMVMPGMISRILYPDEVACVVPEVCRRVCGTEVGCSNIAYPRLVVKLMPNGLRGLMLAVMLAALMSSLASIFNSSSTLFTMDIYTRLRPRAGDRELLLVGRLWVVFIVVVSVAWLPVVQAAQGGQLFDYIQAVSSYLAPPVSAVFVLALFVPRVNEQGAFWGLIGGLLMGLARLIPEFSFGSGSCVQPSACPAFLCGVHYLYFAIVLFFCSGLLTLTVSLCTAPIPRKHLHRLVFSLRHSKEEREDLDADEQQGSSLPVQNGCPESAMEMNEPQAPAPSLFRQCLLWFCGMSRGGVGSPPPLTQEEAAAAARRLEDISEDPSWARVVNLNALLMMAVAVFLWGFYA
Briefly: Inhibition of human SGLT2 expressed in COS7 cells assessed as reduction in [14C]-AMG uptake. It counts as cell-based. The method, boiled down:
(§1)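 Human SGLT2 expression plasmid transfected into COS-7 cells. Uptake of [¹⁴C]-α-methyl-D-glucopyranoside (AMG) measured with 0.3 mM AMG in uptake buffer. […] Mean ± SEM of at least three independent experiments.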

The target in data set [2] is T1, Sodium/glucose cotransporter 2. As to the kind of experiment: Inhibition of human SGLT2 expressed in COS7 cells. It counts as cell-based. The method, boiled down: as §1
Data set [3] is described as follows: Intrinsic clearance in rat intestinal S9 fraction at 10 uM up to 60 min in presence of NADPH by LC-MS/MS analysis.
Data set [4] can be described thus: Intrinsic clearance in human liver microsomes at 30 uM up to 60 mins by LC-MS/MS analysis. The note with it: read-out: CLH. It counts as ADME, Microsome. Put shortly:
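Compound at 30 μM incubated at 37 °C with human liver microsomes (1 mg/mL protein) in 100 mmol/L phosphate pH 7.4 with 10 mM MgCl₂ and 1 mg/mL NADPH. Sampled at 0, 15, 30 and 60 min, quenched with ice-cold acetonitrile, centrifuged. Parent measured by LC-MS/MS. t1/2 and CLint derived from remaining compound.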

Data set [5] is described as follows: Apparent permeability of compound in human Caco-2 cells by LC-MS/MS analysis. It counts as ADME, cell-based. The method, boiled down: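 Caco-2 cells seeded at 1.0 × 10⁵ cells/well on polycarbonate inserts (0.3 cm², 1 μm pores). After 60 min at 37 °C in 5% CO₂, buffer sampled from the opposite side. Compound measured by LC-MS/MS. Papp in 10^-6 cm/s.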
The nature of data set [6]: AUC(0 to t) in rat at 3 mg/kg, po up to 360 mins by LC-MS/MS analysis. The note with it: in vivo. Also on record: route oral, dose 3 mg/kg, time <=360. It counts as ADME, organism-based. Put shortly:
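Rats dosed once orally at 3 mg/kg (5 mL/kg) as a suspension in 0.5 w/v% methyl cellulose 400. Jugular vein blood drawn at 5, 10, 15, 30, 60, 120, 240 and 360 min. Plasma levels measured by LC-MS/MS. AUC taken to the last observation point. Mean ± SD.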

Data set [7] can be described thus: Oral bioavailability in rat assessed as ratio of AUC at 3 mg/kg up to 360 mins by LC-MS/MS analysis. It counts as ADME, organism-based. The note with it: in vivo. The method, boiled down:
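Rat oral dosing at 3 mg/kg in 0.5% methyl cellulose, with iv dosing at 1 mg/kg in 20% DMA/80% saline. Jugular blood sampled from 5 to 360 min, plasma quantified by LC-MS/MS. F is the ratio of oral AUC to iv AUC. For the ester prodrug, AUC of the parent glucoside after prodrug dosing is compared with iv parent.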

With `CCOc1ccc(Cc2c(O[C@@H]3O[C@H](CO)[C@@H](O)[C@H](O)[C@H]3O)n[nH]c2C)cc1`, the IC50 in data set [1] turned out to be 0.0108 µM. On the same count and under the same terms, the result for `Cc1ccccc1Cc1c(O[C@@H]2O[C@H](CO)[C@@H](O)[C@H](O)[C@H]2O)n[nH]c1C` reads 0.914 µM; that for `Cc1[nH]nc(O[C@@H]2O[C@H](CO)[C@@H](O)[C@H](O)[C@H]2O)c1CCc1ccccc1`, 5.29 µM. In the case of `Cc1ccc(Cc2c(O[C@@H]3O[C@H](CO)[C@@H](O)[C@H](O)[C@H]3O)n[nH]c2C)cc1`, in data set [1], the IC50 is 0.0122 µM. Same read-out and setting: the result for `Cc1[nH]nc(O[C@@H]2O[C@H](CO)[C@@H](O)[C@H](O)[C@H]2O)c1Cc1ccccc1` reads 0.181 µM; that for `CCc1ccc(Cc2c(O[C@@H]3O[C@H](CO)[C@@H](O)[C@H](O)[C@H]3O)n[nH]c2C)cc1`, 0.0039 µM. Regarding `Cc1[nH]nc(O[C@@H]2O[C@H](CO)[C@@H](O)[C@H](O)[C@H]2O)c1Cc1ccc(C(C)C)cc1`, the IC50 in data set [1] came to 0.0162 µM. Consider `CSc1ccc(Cc2c(C(F)(F)F)n[nH]c2O)cc1`, for which the IC50 in data set [2] is over 1000 µM. `CSc1ccc(Cc2c(O[C@@H]3O[C@H](CO)[C@@H](O)[C@H](O)[C@H]3O)n[nH]c2C(F)(F)F)cc1`: the IC50 in data set [1] was determined as 0.0163 µM. Moreover, the microsomal CLint at 10 µM in data set [3] was 73.2 µL/min/mg.

For the compound `CSc1ccc(Cc2c(O[C@@H]3O[C@H](CO)[C@@H](O)[C@H](O)[C@H]3O)n[nH]c2C)cc1`, the half-maximal inhibitory concentration (IC50) in data set [1] turned out to be 0.0049 µM. Also, the microsomal CLint at 10 µM in data set [3] was determined as 3.2 µL/min/mg. For the compound `CCCc1ccc(Cc2c(O[C@@H]3O[C@H](CO)[C@@H](O)[C@H](O)[C@H]3O)n[nH]c2C)cc1`, in data set [1], the IC50 worked out at 0.0088 µM. Consider `CCc1[nH]nc(O[C@@H]2O[C@H](CO)[C@@H](O)[C@H](O)[C@H]2O)c1Cc1ccc(SC)cc1`, for which the IC50 in data set [1] came out at 0.0512 µM. Moreover, in data set [3], the microsomal CLint at 10 µM amounted to 4.8 µL/min/mg. Consider `CCn1nc(O[C@@H]2O[C@H](CO)[C@@H](O)[C@H](O)[C@H]2O)c(Cc2ccc(OC(C)C)cc2)c1C`, for which, in data set [1], the 50% inhibitory concentration (IC50) came to 0.0434 µM. Moreover, the microsomal CLint at 30 µM in data set [4] worked out at 4.15 µL/min/mg.

As to `Cc1c(Cc2ccc(OC(C)C)cc2)c(O[C@@H]2O[C@H](CO)[C@@H](O)[C@H](O)[C@H]2O)nn1C(C)C` [REMOGLIFLOZIN], the IC50 in data set [1] is 0.0184 µM. The microsomal CLint at 30 µM in data set [4] came out at 0.85 µL/min/mg. Moreover, in data set [5], the Papp is 3.16 ×10⁻⁶ cm/s. The same compound showed an AUC(0-t) at 6 h in data set [6] of 27.9 ng·h/mL. The bioavailability in data set [7] came to 3.23%. Also, the microsomal CLint at 10 µM in data set [3] was 3.9 µL/min/mg. Regarding `CCOC(=O)OC[C@H]1O[C@@H](Oc2nn(C(C)C)c(C)c2Cc2ccc(OC(C)C)cc2)[C@H](O)[C@@H](O)[C@@H]1O` [REMOGLIFLOZIN ETABONATE], the IC50 in data set [1] was 2.53 µM. In addition, in data set [5], the Papp worked out at 4.29 ×10⁻⁶ cm/s. Also, the bioavailability in data set [7] amounted to 5.79%. Moreover, in data set [3], the microsomal CLint at 10 µM stood at 3.4 µL/min/mg. Turning to `Cc1c(Cc2ccc(OC(C)C)cc2)c(O[C@@H]2O[C@H](CO)[C@@H](O)[C@H](O)[C@H]2O)nn1C`, the IC50 in data set [1] turned out to be 0.11 µM. For the same compound, the microsomal CLint at 30 µM in data set [4] turned out to be 3.73 µL/min/mg. Regarding `Cc1cccc(Cc2c(O[C@@H]3O[C@H](CO)[C@@H](O)[C@H](O)[C@H]3O)n[nH]c2C)c1`, the IC50 in data set [1] is 0.757 µM.

In the case of `OC[C@H]1O[C@@H](Oc2n[nH]c3cccc(CCc4ccccc4)c23)[C@H](O)[C@@H](O)[C@@H]1O`, the IC50 in data set [1] is 0.086 µM. As for `Cc1nn(C)c(O[C@@H]2O[C@H](CO)[C@@H](O)[C@H](O)[C@H]2O)c1Cc1ccc(OC(C)C)cc1`, the 50% inhibitory concentration (IC50) in data set [1] was over 1 µM. Regarding `Cc1[nH]nc(O[C@@H]2O[C@H](CO)[C@@H](O)[C@H](O)[C@H]2O)c1Cc1ccc(OC(C)C)cc1`, the IC50 in data set [1] came to 0.01 µM. Moreover, in data set [4], the microsomal CLint at 30 µM is 1.44 µL/min/mg. For the same compound, in data set [5], the Papp is 1.02 ×10⁻⁶ cm/s. This compound also gave an AUC(0-t) at 6 h in data set [6] of 6.42 ng·h/mL. In addition, in data set [7], the bioavailability was 0.43%. Moreover, the microsomal CLint at 10 µM in data set [3] was 4.1 µL/min/mg. Take `Cc1[nH]nc(O[C@@H]2O[C@H](CO)[C@@H](O)[C@H](O)[C@H]2O)c1CCCc1ccccc1`: in data set [1], the IC50 was 3.95 µM.

As to `CCCn1nc(O[C@@H]2O[C@H](CO)[C@@H](O)[C@H](O)[C@H]2O)c(Cc2ccc(OC(C)C)cc2)c1C`, the IC50 in data set [1] stood at 0.0661 µM. Besides, the microsomal CLint at 30 µM in data set [4] was 6.75 µL/min/mg.

In the case of `CCCOc1ccc(Cc2c(O[C@@H]3O[C@H](CO)[C@@H](O)[C@H](O)[C@H]3O)n[nH]c2C)cc1`, the IC50 in data set [1] came out at 0.0154 µM. Regarding `COc1ccc(Cc2c(O[C@@H]3O[C@H](CO)[C@@H](O)[C@H](O)[C@H]3O)n[nH]c2C)cc1`, in data set [1], the IC50 turned out to be 0.0123 µM. Take `CSc1ccc(Cc2c(O[C@@H]3O[C@H](CO)[C@@H](O)[C@H](O)[C@H]3O)n[nH]c2C(C)C)cc1`: in data set [1], the IC50 came to 0.154 µM. Moreover, in data set [3], the microsomal CLint at 10 µM was 4.6 µL/min/mg.
